In ChEMBL document CHEMBL4673298, “Exploration of Structure-Activity Relationship of Aromatic Aldehydes Bearing Pyridinylmethoxy-Methyl Esters as Novel Antisickling Agents” (J Med Chem, 2020):
Active and inactive are the calls of the source. The calls are words filed in the database; no cut-off is given here.

Columns and labels:
Red blood cell [1] = experiment: Binding affinity to Hemoglobin in sickle cell RBCs from blood isolated from patient with homozygous SS assessed as increase in Hb affinity shift for oxygen at 0.5 mM under hypoxic conditions incubated for 2 hrs by oxygen equilibrium curve study; type: tissue-based; conditions: Homo sapiens
Procedure, shortened: (§1)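 SS blood, hematocrit 20%, incubated under air with compound (0.5, 1, 2 mM) at 37 °C for 1 h, then hypoxic (2.5% O2/97.5% N2) at 37 °C for 2 h. Cells are washed in PBS and hemolyzed hypotonically. Lysate in 0.1 M potassium phosphate pH 7.0 is run by Hemox analysis for P50. ΔP50 is given as percent of DMSO control. Three biological replicates, mean ± SD.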

Red blood cell [2] = experiment: Binding affinity to Hemoglobin in sickle cell RBCs from blood isolated from patient with homozygous SS assessed as increase in Hb affinity shift for oxygen at 2 mM under hypoxic conditions incubated for 2 hrs by oxygen equilibrium curve study; type: tissue-based; conditions: Homo sapiens; procedure, shortened: as §1
Erythrocyte = experiment: Inhibition of sickling in sickle cell RBCs from blood isolated from patient with homozygous SS under hypoxic conditions incubated for 2 hrs; type: functional, tissue-based; conditions: Homo sapiens
Procedure, shortened: (§2)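 SS blood, hematocrit 20%, preincubated under air with compound (0.5, 1, 2 mM) for 1 h at 37 °C, then 2 h hypoxia (2.5% O2/97.5% N2) at 37 °C. Aliquots are fixed in 2% glutaraldehyde without air exposure. Cell morphology is scored from bright-field images at 40×. Three biological replicates, mean ± SD.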

Red blood cell [3] = experiment: Binding affinity to Hemoglobin in sickle cell RBCs from blood isolated from patient with homozygous SS assessed as increase in Hb affinity shift for oxygen at 1 mM under hypoxic conditions incubated for 2 hrs by oxygen equilibrium curve study; type: tissue-based; conditions: Homo sapiens; procedure, shortened: as §1
Red blood cell [4] = experiment: Binding affinity to Hemoglobin in sickle cell RBCs from blood isolated from patient with homozygous SS assessed as increase in hemoglobin modification at 0.5 mM under hypoxic conditions incubated for 2 hrs […]; type: tissue-based; conditions: Homo sapiens
Procedure, shortened: (§3)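 SS blood, hematocrit 20%, incubated under air with compound (0.5, 1, 2 mM) at 37 °C for 1 h, then hypoxic (2.5% O2/97.5% N2) at 37 °C for 2 h. Cells are washed and hemolyzed. Lysate is run on weak cation-exchange HPLC to quantify Hb adduct (modified Hb). Three biological replicates, mean ± SD.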

[5] = Inhibition of sickling in sickle cell RBCs from blood isolated from patient with homozygous SS at 2 mM under hypoxic conditions incubated for 2 hrs; type: functional; conditions: Homo sapiens, Erythrocyte; procedure, shortened: as §2
Homo sapiens [6] = organism: Homo sapiens; experiment: Binding affinity to Hemoglobin in normal human whole blood assessed as increase in Hb affinity for oxygen at 2 mM by oxygen equilibrium curve study; type: tissue-based
Procedure, shortened: (§4)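 Normal human whole blood, hematocrit 30%, incubated with or without compound in DMSO (0.5, 1.0 or 2.0 mM; 2 mM for the time course) at 37 °C. The blood is tonometered about 7 min at 37 °C against gas with 0.804, 2.935 and 5.528% O2 (6, 20, 40 mmHg). sO2 and pO2 are read on a blood gas analyzer. ΔP50% is taken relative to no compound. Time course sampled at 1, 2, 4, 8, 12, 24 h.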

[7] = Inhibition of sickling in sickle cell RBCs from blood isolated from patient with homozygous SS at 1 mM under hypoxic conditions incubated for 2 hrs; type: functional; conditions: Homo sapiens, Erythrocyte; procedure, shortened: as §2
Red blood cell [8] = experiment: Binding affinity to Hemoglobin in sickle cell RBCs from blood isolated from patient with homozygous SS assessed as increase in hemoglobin modification at 2 mM under hypoxic conditions incubated for 2 hrs […]; type: tissue-based; conditions: Homo sapiens; procedure, shortened: as §3
Homo sapiens [9] = organism: Homo sapiens; experiment: Binding affinity to Hemoglobin in normal human whole blood assessed as increase in Hb affinity for oxygen incubated for 1.5 hrs by oxygen equilibrium curve study; type: tissue-based; procedure, shortened: as §4
Red blood cell [10] = experiment: Binding affinity to Hemoglobin in sickle cell RBCs from blood isolated from patient with homozygous SS assessed as increase in hemoglobin modification under hypoxic conditions incubated for 2 hrs […]; type: tissue-based; conditions: Homo sapiens; procedure, shortened: as §3
Red blood cell [11] = experiment: Binding affinity to Hemoglobin in sickle cell RBCs from blood isolated from patient with homozygous SS assessed as increase in hemoglobin modification at 1 mM under hypoxic conditions incubated for 2 hrs […]; type: tissue-based; conditions: Homo sapiens; procedure, shortened: as §3
Red blood cell [12] = experiment: Binding affinity to Hemoglobin in sickle cell RBCs from blood isolated from patient with homozygous SS assessed as increase in Hb affinity for oxygen under hypoxic conditions incubated for 2 hrs by oxygen equilibrium curve study; type: tissue-based; conditions: Homo sapiens; procedure, shortened: as §1
[13] = Inhibition of sickling in sickle cell RBCs from blood isolated from patient with homozygous SS at 0.5 mM under hypoxic conditions incubated for 2 hrs; type: functional; conditions: Homo sapiens, Erythrocyte; procedure, shortened: as §2
[14] = Induction of in-vivo modification of intracellular hemoglobin in C57BL/6 mouse at 150 mg/kg, ip dosed as single administration measured after 6 hrs by cation-exchange HPLC analysis
[15] = Stability in human whole blood assessed as parent compound level at 0.5 mM incubated for 24 hrs by reversed-phase HPLC analysis; type: ADME, tissue-based; conditions: read-out: Stabilty
Procedure, shortened: (§5)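 Normal whole blood, hematocrit 30%, incubated with or without compound at 0.5 or 1 mM at 37 °C. Aliquots taken at 0, 4, 8, 24 h are deproteinized with 0.1 M formic acid in acetonitrile at 60–65 °C for 30 min, centrifuged and filtered. Reversed-phase C18 HPLC uses a 0.1% formic acid water/acetonitrile gradient, detection at 261 nm. Parent and carboxylic acid analogue are quantified; the acid serves as reference.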

Mus musculus [16] = experiment: Induction of in-vivo modification of intracellular hemoglobin in C57BL/6 mouse at 150 mg/kg, ip dosed as single administration measured after 1 to 6 hrs by cation-exchange HPLC analysis; type: functional, organism-based; conditions: time 1-6 hrs, TDE = time-dependent effect
Procedure, shortened: (§6)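 C57BL/6 mice (3 male, 3 female) receive a single intraperitoneal dose of 150 mg/kg. Blood is drawn by submandibular bleeding before dosing and at 1, 3 and 6 h, then hemolyzed. Hb modification and Hb-O2 affinity shift are measured; n = 6.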

[17] = Induction of in-vivo hemoglobin-O2 affinity shifts in C57BL/6 mouse at 150 mg/kg, ip dosed as single administration measured after 6 hrs by oxygen equilibrium curve study; type: functional; procedure, shortened: as §6
Mus musculus [18] = experiment: Induction of in-vivo hemoglobin-O2 affinity shifts in C57BL/6 mouse at 150 mg/kg, ip dosed as single administration measured after 3 to 6 hrs by oxygen equilibrium curve study; type: functional, organism-based; conditions: time 3-6 hrs, TDE = time-dependent effect; procedure, shortened: as §6
[19] = Drug metabolism in human whole blood assessed as carboxylic acid analogue formation at 0.5 to 1 mM incubated up to 24 hrs by reversed-phase HPLC analysis; type: ADME, tissue-based; conditions: 1000 µM, dose 0.5-1 mM; procedure, shortened: as §5
[20] = Stability in human whole blood assessed as parent compound level at 1 mM incubated for 24 hrs by reversed-phase HPLC analysis; type: ADME, tissue-based; conditions: read-out: Stabilty; procedure, shortened: as §5

For COC(=O)c1ccc(COc2ccc(OC)cc2C=O)cn1, the Activity (Red blood cell [1]) was 9.9%, the Activity (Red blood cell [2]) was 32.3% and the inhibition (Erythrocyte) was “Dose-dependent effect”. The Activity (Red blood cell [3]) was 19.5%, the Activity (Red blood cell [4]) was 36.1% and the inhibition at 2000 µM [5] was 96.5%. For the same molecule, the Activity (Homo sapiens [6]; TDE = time-dependent effect) was “Tde”, the inhibition at 1000 µM [7] was 81.6% and the Activity (Red blood cell [8]) was 81.3%. The Activity (Homo sapiens [9]) was “Dose-dependent effect”, the Activity (Red blood cell [10]) was “Dose-dependent effect” and the Activity (Red blood cell [11]) was 64%. For the same molecule, the Activity (Red blood cell [12]) was “Dose-dependent effect” and the inhibition at 500 µM [13] was 29.1%.
For COC(=O)c1ccnc(COc2cccc(O)c2C=O)c1, the inhibition (Erythrocyte) was “Dose-dependent effect”, the inhibition at 2000 µM [5] was over 90% and the Activity (Homo sapiens [6]; TDE = time-dependent effect) was “Tde”. The Activity (Red blood cell [8]) was under 100%, the Activity (Homo sapiens [9]) was “Dose-dependent effect” and the Activity (Red blood cell [10]) was “Dose-dependent effect”. The Activity (Red blood cell [11]) was over 80% and the Activity (Red blood cell [12]) was “Dose-dependent effect”.
CC(C)n1nccc1-c1ncccc1COc1cccc(O)c1C=O [VOXELOTOR] gave an Activity (Red blood cell [1]) of 41%, an Activity (Red blood cell [3]) of 80% and an Activity (Red blood cell [4]) of 55%. It also gave an inhibition at 1000 µM [7] of 98%, an Activity (Red blood cell [11]) of 100% and an inhibition at 500 µM [13] of 56%.
In the case of COC(=O)c1cccnc1COc1cccc(O)c1C=O, the Activity (Red blood cell [1]) is reported as 12.2%, the Activity (Red blood cell [2]) is reported as 39.6% and the inhibition (Erythrocyte) is reported as “Dose-dependent effect”. For the same molecule, the Activity [14] was 16.9%, the remaining at 24 h, 500 µM [15] was 81% and the Activity (Red blood cell [3]) was 18.8%. For the same molecule, the Activity (Red blood cell [4]) was 46%, the inhibition at 2000 µM [5] was 98.8% and the Activity (Mus musculus [16]) was “Tde”. The Activity (Homo sapiens [6]; TDE = time-dependent effect) was “Tde”, the Activity [17] was 14.5% and the inhibition at 1000 µM [7] was 70.6%. For the same molecule, the Activity (Red blood cell [8]) was 90.8%, the Activity (Mus musculus [18]) was “Tde” and the Activity (Homo sapiens [9]) was “Dose-dependent effect”. For the same molecule, the Drug metabolism [19] was “Metabolite_Detected”, the remaining at 24 h, 1000 µM [20] was 78% and the Activity (Red blood cell [10]) was “Dose-dependent effect”. For the same molecule, the Activity (Red blood cell [11]) was 64.4%, the Activity (Red blood cell [12]) was “Dose-dependent effect” and the inhibition at 500 µM [13] was 43.3%.
With COC(=O)c1ccc(COc2cccc(O)c2C=O)nc1 the Activity (Homo sapiens [6]) was “inactive” and the Activity (Homo sapiens [9]) was “inactive”.
With COC(=O)c1cncc(COc2cccc(O)c2C=O)c1 the inhibition (Erythrocyte) was “Dose-dependent effect”, the inhibition at 2000 µM [5] was over 90% and the Activity (Red blood cell [8]) was under 100%. The Activity (Red blood cell [10]) was “Dose-dependent effect”, the Activity (Red blood cell [11]) was 60% and the Activity (Red blood cell [12]) was “Dose-dependent effect”.
For COc1ccc(OCc2cccc(CO)n2)c(C=O)c1, the inhibition (Erythrocyte) was “Dose-dependent effect”, the Activity [14] was 1.5% and the inhibition at 2000 µM [5] was over 90%. For the same molecule, the Activity (Mus musculus [16]) was “Tde”, the Activity [17] was 1% and the inhibition at 1000 µM [7] was 47%. For the same molecule, the Activity (Red blood cell [8]) was 80%, the Activity (Mus musculus [18]) was “Tde” and the Activity (Red blood cell [10]) was “Dose-dependent effect”. For the same molecule, the Activity (Red blood cell [11]) was 60%, the Activity (Red blood cell [12]) was “Dose-dependent effect” and the inhibition at 500 µM [13] was 26%.
In the case of COC(=O)c1cccc(COc2ccc(OC)cc2C=O)n1, the Activity (Red blood cell [1]) is reported as 4.8%, the Activity (Red blood cell [2]) is reported as 37.1% and the inhibition (Erythrocyte) is reported as “Dose-dependent effect”. For the same molecule, the Activity (Red blood cell [3]) was 20.1%, the Activity (Red blood cell [4]) was 20.9% and the inhibition at 2000 µM [5] was 88%. For the same molecule, the Activity (Homo sapiens [6]) was “inactive”, the inhibition at 1000 µM [7] was 48.2% and the Activity (Red blood cell [8]) was 63.8%. The Activity (Homo sapiens [9]) was “inactive”, the Activity (Red blood cell [10]) was “Dose-dependent effect” and the Activity (Red blood cell [11]) was 41.7%. For the same molecule, the Activity (Red blood cell [12]) was “Dose-dependent effect” and the inhibition at 500 µM [13] was 17.5%.
